According to ChEMBL document CHEMBL1151417, “Cytotoxic triterpenoid glycosides from the roots of Gordonia chrysandra” (J Nat Prod, 2009):

What was measured:
Type in all cases: functional, cell-based
Bel-7402 = experiment: Cytotoxicity against human Bel7402 cells after 96 hrs by MTT assay; conditions: Bel-7402, 96 h
How it was run: (§1)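 Cells kept in RPMI 1640 with 10% FBS, L-glutamine, penicillin/streptomycin at 37 °C, 5% CO2. 1.5 × 10³ cells/well seeded; after 24 h compounds added in DMSO at five final concentrations (0.01-10 […]), triplicate wells, 96 h exposure. MTT (0.5 mg/mL) 4 h at 37 °C, formazan dissolved in DMSO, A570 read. IC50 = 50% OD reduction vs control from dose-response curve.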

A2780 = experiment: Cytotoxicity against human A2780 cells after 96 hrs by MTT assay; conditions: A2780, 96 h; how it was run: as §1
A549 = experiment: Cytotoxicity against human A549 cells after 96 hrs by MTT assay; conditions: A549, 96 h; how it was run: as §1
HCT-8 = experiment: Cytotoxicity against human HCT8 cells after 96 hrs by MTT assay; conditions: HCT-8, 96 h; how it was run: as §1
BGC-823 = experiment: Cytotoxicity against human BGC823 cells after 96 hrs by MTT assay; conditions: BGC-823, 96 h; how it was run: as §1

Row | SMILES | IC50 (Bel-7402) | IC50 (A2780) | IC50 (A549) | IC50 (HCT-8) | IC50 (BGC-823)
1 | C/C=C(/C)C(=O)O[C@H]1[C@H](OC(=O)/C(C)=C\C)[C@]2(CO)[C@H](O)C[C@]3(C)C(=CC[C@@H]4[C@@]5(C)CC[C@H](O[C@@H]6O[C@H](C(=O)O)[C@@H](O)[C@H](O[C@@H]7OC[C@H](O)[C@H](O)[C@H]7O)[C@H]6O)[C@@](C)(CO)[C@@H]5CC[C@]43C)[C@@H]2CC1(C)C [GORDONOSIDE A] | 4.7 µM | 5.5 µM | > 10 µM | > 10 µM | > 10 µM
2 | C/C=C(/C)C(=O)O[C@H]1[C@H](OC(=O)/C(C)=C\C)[C@]2(CO)[C@H](OC(C)=O)C[C@]3(C)C(=CC[C@@H]4[C@@]5(C)CC[C@H](O[C@@H]6O[C@H](C(=O)O)[C@@H](O)[C@H](O[C@@H]7OC[C@H](O)[C@H](O)[C@H]7O)[C@H]6O)[C@@](C)(CO)[C@@H]5CC[C@]43C)[C@@H]2CC1(C)C [GORDONOSIDE B] | > 10 µM | > 10 µM | > 10 µM | > 10 µM | > 10 µM
3 | C/C=C(/C)C(=O)O[C@H]1[C@H](OC(=O)/C(C)=C\C)[C@]2(CO)[C@H](O)C[C@]3(C)C(=CC[C@@H]4[C@@]5(C)CC[C@H](O[C@@H]6O[C@H](C(=O)O)[C@@H](O)[C@H](O[C@@H]7OC[C@H](O)[C@H](O)[C@H]7O)[C@H]6O)C(C)(C)[C@@H]5CC[C@]43C)[C@@H]2CC1(C)C [GORDONOSIDE C] | 0.7 µM | 0.4 µM | 1.8 µM | 1.2 µM | 2.5 µM
4 | C/C=C(/C)C(=O)O[C@H]1[C@H](OC(=O)/C(C)=C\C)[C@]2(CO)[C@H](OC(C)=O)C[C@]3(C)C(=CC[C@@H]4[C@@]5(C)CC[C@H](O[C@@H]6O[C@H](C(=O)O)[C@@H](O)[C@H](O[C@@H]7OC[C@H](O)[C@H](O)[C@H]7O)[C@H]6O)C(C)(C)[C@@H]5CC[C@]43C)[C@@H]2CC1(C)C [GORDONOSIDE D] | > 10 µM | > 10 µM | > 10 µM | > 10 µM | > 10 µM
5 | C/C=C(/C)C(=O)O[C@H]1[C@H](OC(=O)/C(C)=C\C)[C@]2(CO)[C@H](O)C[C@]3(C)C(=CC[C@@H]4[C@@]5(C)CC[C@H](O[C@@H]6O[C@H](C(=O)O)[C@@H](O)[C@H](O[C@@H]7OC[C@H](O)[C@H](O)[C@H]7O)[C@H]6O)[C@@](C)(C=O)[C@@H]5CC[C@]43C)[C@@H]2CC1(C)C [GORDONOSIDE E] | 1.1 µM | 2 µM | > 10 µM | 2.7 µM | > 10 µM
6 | C/C=C(/C)C(=O)O[C@H]1[C@H](OC(=O)/C(C)=C\C)[C@]2(CO)[C@H](O)C[C@]3(C)C(=CC[C@@H]4[C@@]5(C)CC[C@H](O[C@@H]6O[C@H](C(=O)O)[C@@H](O)[C@H](O[C@@H]7OC[C@H](O)[C@H](O)[C@H]7O)[C@H]6O)[C@@](C)(C(=O)OC)[C@@H]5CC[C@]43C)[C@@H]2CC1(C)C [GORDONOSIDE F] | 1.3 µM | 2 µM | > 10 µM | > 10 µM | > 10 µM
7 | C/C=C(/C)C(=O)O[C@H]1[C@H](OC(=O)/C(C)=C\C)[C@]2(CO)[C@H](O)[C@H](O)[C@]3(C)C(=CC[C@@H]4[C@@]5(C)CC[C@H](O[C@@H]6O[C@H](C(=O)O)[C@@H](O)[C@H](O[C@@H]7OC[C@H](O)[C@H](O)[C@H]7O)[C@H]6O)[C@@](C)(C(=O)OC)[C@@H]5CC[C@]43C)[C@@H]2CC1(C)C [GORDONOSIDE G] | > 10 µM | > 10 µM | > 10 µM | > 10 µM | > 10 µM
8 | CC(=O)O[C@H]1C(=O)[C@@]2(C)[C@H]([C@H](OC(=O)c3ccccc3)[C@]3(O)C[C@H](OC(=O)[C@H](O)[C@@H](NC(=O)c4ccccc4)c4ccccc4)C(C)=C1C3(C)C)[C@]1(OC(C)=O)CO[C@@H]1C[C@@H]2O [PACLITAXEL] | 6.3 µM | 0.9 µM | 0.001 µM | 3.6 µM | 0.04 µM
